# KCNQ1 pot: potentiates or activates the human KCNQ1 potassium channel | P51787 | CHO-K1 KCNQ1, thallium flux FluxOR fluorescence; active compounds read high | B-score at 10 µM | 0.35% of 310,000 active;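 active = fluorescence ratio B-score, a plate-corrected score, at least three library SD, with initial intensity B-score within 5 SD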
# Target sequence (P51787 whole entry, looked up): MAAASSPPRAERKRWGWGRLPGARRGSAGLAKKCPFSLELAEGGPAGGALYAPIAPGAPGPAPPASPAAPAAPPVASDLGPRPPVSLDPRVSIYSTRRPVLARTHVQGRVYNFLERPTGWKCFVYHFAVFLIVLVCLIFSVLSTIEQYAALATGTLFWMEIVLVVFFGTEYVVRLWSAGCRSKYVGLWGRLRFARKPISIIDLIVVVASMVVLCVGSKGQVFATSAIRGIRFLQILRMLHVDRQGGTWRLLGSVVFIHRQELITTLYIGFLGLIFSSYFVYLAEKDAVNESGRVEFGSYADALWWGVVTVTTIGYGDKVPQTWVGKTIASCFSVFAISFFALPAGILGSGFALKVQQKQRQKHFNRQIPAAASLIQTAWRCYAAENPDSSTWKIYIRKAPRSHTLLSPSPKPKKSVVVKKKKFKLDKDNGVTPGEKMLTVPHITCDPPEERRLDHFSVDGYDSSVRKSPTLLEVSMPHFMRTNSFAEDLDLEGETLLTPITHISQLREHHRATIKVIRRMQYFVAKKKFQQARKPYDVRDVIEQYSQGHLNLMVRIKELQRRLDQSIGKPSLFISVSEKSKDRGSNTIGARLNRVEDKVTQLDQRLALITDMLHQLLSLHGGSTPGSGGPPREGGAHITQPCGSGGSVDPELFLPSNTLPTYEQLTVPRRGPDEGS
#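 assay system = CHO-K1 cells stably expressing KCNQ1 | medium = assay buffer, equal DMSO in all wells | timing = 37 °C overnight plating, 90-min dark dye load, 20-min compound pretreatment | measured by = kinetic FluxOR thallium fluorescence, 10-s 1-Hz baseline, 110-s post-stimulus read | measure = fluorescence change relative to baseline, converted to B score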
# hERG protect: hERG (human) protection from proarrhythmic block; Q12809; CHO-hERG, FluxOR thallium flux, dofetilide IC70 present; activation (rescue from dofetilide block), less the hit threshold, % at 10 µM; 0.51% of 310,000 active; AID 1511;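 active = activation above the mean of controls blocked by dofetilide plus 5 SD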;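 also: thallium influx through hERG after potassium depolarization seen as dye fluorescence rise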
# KCNQ1 inh: human KCNQ1 channel inhibition; P51787; CHO-K1 KCNQ1, FluxOR thallium flux fluorescence; active compounds read high; B-score at 10 µM; 1.3% of 310,000 active; AID 2642;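 active = compounds whose thallium flux B-score, printed positive for inhibition, exceeds three library SD while starting fluorescence stays within three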;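 also: channel opened by potassium depolarization with thallium stimulus after 20 min compound exposure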
# KCNK3 inh: human KCNK3 channel inhibition, primary screen. 0.84% of 340,000 active. B-score at 10 µM. CHO-KCNK3 thallium flux, FluxOR fluorescence; active compounds read low. AID 602410;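 active = B-score under library mean minus 4 SD, starting fluorescence ratio at most library mean plus 5 SD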;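 also: more negative B-score means stronger inhibition of thallium flux through KCNK3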
# KCNK9 block: inhibitors of human KCNK9 two-pore domain potassium channel; HEK293 KCNK9, FluxOR thallium flux fluorescence; active compounds read low; 1.2% of 310,000 active; AID 488922; Q9NPC2; B-score at 10 µM;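 active = ratio B-score over 3 SD below the library mean, with starting fluorescence within 5 SD of its mean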;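 also: negative B-score means less thallium flux so channel inhibition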
# * hit, by the source's call; i = inactive; x = not tested or not shown. Rows were chosen to be rich in hits. Some 3.1% of all compounds tested hit in one or more screens of this group.
SMILES,KCNQ1 pot,hERG protect,KCNQ1 inh,KCNK3 inh,KCNK9 block
COc1ccc(OCC(=O)Nc2ccc(N3CCN(C(=O)c4ccccc4)CC3)c(Cl)c2)cc1,i,-12,i,i,i
O=C(Nc1ccccc1Cl)c1cccc(NC(=O)C2CCCC2)c1,i,-12,i,i,-6.9*
CCCn1c(=O)c(C(=O)NCc2ccccc2)c(O)c2ccccc21,i,-2,i,i,i
COc1ccc(C(C)(C)C)cc1NC(=O)c1ccccc1-n1cnnn1,x,x,x,i,x
CN(C)S(=O)(=O)N1CCN(CC(=O)Nc2ccc(F)cc2)CC1,i,-9,i,i,i
CCOc1ccc(C(Nc2cccnc2)c2cc(Cl)c3cccnc3c2O)cc1 (stereo not drawn),i,-11,8*,i,i
CCC(OC(=O)c1cccs1)C(=O)NCc1ccco1 (stereo not drawn),i,51*,i,i,i
CCOc1ccc(S(=O)(=O)N2CCN(Cc3ccc4c(c3)OCO4)CC2)cc1OCC,i,-13,i,i,i
CCOC(=O)N1CCC(NC(=O)c2ccc3c(c2)N(C)C(=O)/C(=C/c2cccc(OC)c2)S3)CC1,i,-13,i,i,i
CCOC(=O)/C(=C\Nc1ccccc1C(F)(F)F)Sc1ncc(C(F)(F)F)cc1Cl,i,-18,7*,i,i
CCOc1ccccc1C(=O)NC1CC2CCCC(C1)N2Cc1nnnn1Cc1ccco1 (stereo not drawn),i,22*,i,i,i
CC(Sc1n[nH]c(N)n1)C(=O)NC1CCCCC1C (stereo not drawn),8*,-8,i,i,i
c1ccc2c(c1)CCN(c1ncnc3c1[nH]c1ccccc13)C2,i,-27,11*,-8.7*,i
CC(C)C[C@H]1C(=O)N2CCC[C@H]2[C@]2(O)O[C@](NC(=O)[C@@H]3C=C4c5cccc6[nH]c(Br)c(c56)CC4N(C)C3)(C(C)C)C(=O)N12 (stereo partly drawn),i,-10,6*,i,i
O=C(COc1cccc2ccccc12)N/N=C/c1ccccc1OCc1ccc(C(=O)O)cc1,i,-14,11*,i,i
O=C(Cc1ccc(Br)cc1)c1ccc(O)cc1O,i,-11,i,i,-8.2*
Cc1sc2nc[nH]c(=S)c2c1-c1ccccc1,12*,20*,i,i,i
O=C(NNC(=O)c1ccncc1)Nc1ccc([N+](=O)[O-])cc1,i,-3,7*,i,i
C/C(N)=C(/C#N)C(=O)CSc1nc2ccccc2c(=O)n1Cc1ccc(F)cc1,8*,-5,i,i,i
CN1/C(=C\C=N\NC(=O)c2ccccc2Br)C(C)(C)c2ccccc21,i,-25,9*,i,i
CC(=N\Nc1ccc(Cl)cc1)/C(=N/O)C(=O)Nc1ccccc1,i,-3,i,i,i
Cc1ccc(C)c2c1[nH]c1ccc([N+](=O)[O-])cc12,i,-7,8*,i,i
CC(=O)c1c(NC(=O)c2ccccc2)[nH]c(-c2ccccc2)nc1=S,18*,15*,i,i,i
Cc1ccc(CNC(=O)CCS(=O)(=O)c2cccc3nsnc23)cc1,i,4.9*,i,i,i
CC(Oc1cccc(Cl)c1)C(=O)Nc1cc(S(=O)(=O)N2CCOCC2)ccc1N1CCCCC1 (stereo not drawn),i,-15,7*,i,i
SMILES,KCNQ1 pot,hERG protect,KCNQ1 inh,KCNK3 inh,KCNK9 block
O=C(Nc1ccc(NS(=O)(=O)c2ccccc2)cc1)c1ccccc1Cl,x,x,x,i,x
CCCCOc1ccc(C2OC34CCCCC3C(C#N)(C#N)C2(C#N)C(=N)O4)cc1 (stereo not drawn),i,-15,i,i,i
COc1ccccc1C(=O)NNC(=O)C(=O)NCc1ccccc1,7*,10*,i,i,i
CCOc1cc(/C=C(/NC(C)=O)C(=O)O)cc(Cl)c1OCc1ccc(Br)cc1,i,-10,i,i,i
O=C(COC(=O)/C=C/c1ccc(F)cc1)Nc1nnc(-c2ccccc2)o1,x,x,x,i,x
O=[N+]([O-])c1ccc(N2N=C(c3ccccc3)CC2c2ccccc2O)cc1 (stereo not drawn),i,-7,i,i,i
CC1C(=O)N2CCCc3cc(NC(=O)C(=O)NCCc4ccccc4)cc1c32 (stereo not drawn),i,-9,i,i,i
CCCCOC(=O)Nc1cc(C)c(Cl)cc1OC,i,1,i,i,i
CC(C)Cn1nc(NC(=O)c2cccs2)c2cc3ccccc3nc21,i,-8,i,i,-7*
O=C(Nc1ccc(OC(F)(F)F)cc1)C1CCCCN1S(=O)(=O)c1ccccc1 (stereo not drawn),x,x,x,i,x
CCCC(=O)n1nc(-c2ccc(C)cc2)nc1NCc1ccco1,10*,-13,i,i,i
CCOC(=O)c1c(S(=O)(=O)Nc2ccc(F)cc2Cl)c(C)n(C)c1C,i,-1,i,i,i
CC1Cc2ccccc2N1C(=O)CSc1ccccc1 (stereo not drawn),i,-14,i,i,i
CCCCC(c1nnnn1CC1CCCO1)N1CCN(c2cccc(C)c2C)CC1 (stereo not drawn),i,-11,i,i,-7.5*
COc1ccc(NC(=O)c2cc(-c3cc(OC)c(OC)c(OC)c3)nc3ccccc23)cc1OC,i,-9,i,i,i
O=C(N/N=C/c1c(O)ccc2ccccc12)Nc1ccccc1,i,-9,6*,i,i
COc1cc(C)nc(NCc2ccccc2)n1,i,2,i,i,i
c1cc2c3c(cccc3c1)NC1(CCC3(CC1)Nc1cccc4cccc(c14)N3)N2,i,-8,11*,i,i
COc1ccccc1N1CCN(C2CCCN(Cc3cccc(O)c3)C2)CC1 (stereo not drawn),i,-7,i,i,i
COc1cccc(-c2cc(C(=O)Nc3ccc([N+](=O)[O-])cn3)c3ccccc3n2)c1,i,-19,i,i,-7.8*
O=C(Nc1ccc([N+](=O)[O-])cc1)Nc1ccc(Cl)cc1F,i,-16,14*,i,i
Cn1cc(SCC(=O)NCc2ccc(F)cc2)c2ccccc21,i,-1,i,i,i
Cc1ccc(C(=O)Nc2sc(C)c(C)c2C(=O)c2ccccc2)cc1,i,-10,i,i,i
CCOC(=O)c1ccc(N[C@@H]2CCN3C(=O)c4ccccc4[C@@H]3C[C@H]2O)cc1,x,x,x,i,x
CCCn1c(=O)c(C(=O)NCc2ccc3c(c2)OCO3)c(O)c2ccccc21,i,-4,8*,i,i
CCc1ccccc1NC(=O)c1cc(S(=O)(=O)N(C)C)ccc1N1CCCC1,i,-12,i,i,i
CCOc1ccc(N=C2NC(=O)S/C2=C\c2ccc(Cl)cc2)cc1,i,11*,i,i,i
O=C(Cn1ncc2c(=O)oc3ccccc3c21)N1CCN(C(=O)c2ccco2)CC1,8*,-12,i,i,i
COc1cccc(C(=O)NNC(=O)C(=O)Nc2ccc(C)cc2)c1,37*,27*,i,i,i
COc1ccc(NC(=O)Nc2cccc3c2O[C@H](CN(C)S(C)(=O)=O)[C@@H](C)CN([C@H](C)CO)C3=O)cc1,x,x,x,i,x

# Screening data deposited in PubChem BioAssay by Johns Hopkins Ion Channel Center.
